Test results as given in ChEMBL document CHEMBL3120094, “The survival times of malaria-infected mice are prolonged more by several new two-carbon-linked artemisinin-derived dimer carbamates than by the trioxane antimalarial drug artemether” (2014).

Assays:
Assay type in all cases: functional
[1] = tested on: Plasmodium berghei; assay: Antimalarial activity against Plasmodium berghei ANKA infected in C57BL/6J mouse assessed as decrease of parasitemia level at 5 mg/kg, po administered after 24 hrs post infection measured after 3 days in presence of 15 mg/kg of mefloquine hydrochloride relative to control; set-up: scale not given: the % may be the effect or the level left
Summary of the method: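 Male C57BL/6J mice, 5 weeks old and about 20 g, were infected with P. berghei ANKA (2 × 10⁷ parasitized erythrocytes). At 24 h they got one 200 μL oral dose: 5 mg/kg trioxane plus 15 mg/kg mefloquine hydrochloride in 7:3 Tween 80/ethanol diluted with water. Blood parasitemia was read on day 3 post-infection as % suppression versus untreated infected mice. Four mice per group.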

[2] = tested on: Plasmodium berghei; assay: Antimalarial activity against Plasmodium berghei ANKA infected in C57BL/6J mouse assessed as increase of host survival days at 5 mg/kg, po administered after 24 hrs post infection in presence of 15 mg/kg of mefloquine hydrochloride (reference value: 6.5 days)
[3] = tested on: Plasmodium berghei; assay: Antimalarial activity against Plasmodium berghei ANKA infected in C57BL/6J mouse assessed as parasitemia level at 5 mg/kg, po administered after 24 hrs post infection measured after 30 days in presence of 15 mg/kg of mefloquine hydrochloride relative to control
[4] = tested on: Plasmodium berghei; assay: Antimalarial activity against Plasmodium berghei ANKA infected in C57BL/6J mouse assessed as decrease of parasitemia level at 15 mg/kg, po administered after 24 hrs post infection measured after 3 days relative to control; set-up: scale not given: the % may be the effect or the level left
Summary of the method: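 Male C57BL/6J mice, 5 weeks old and about 20 g, were infected with P. berghei ANKA at 2 × 10⁷ parasitized erythrocytes. At 24 h post-infection, 4 mice per group received a single oral 200 μL dose in 7:3 Tween 80/ethanol diluted in deionized water. The dose was trioxane 5 mg/kg with mefloquine hydrochloride 15 mg/kg. Parasitemia suppression was read on day 3 versus untreated infected mice.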

[5] = tested on: Plasmodium berghei; assay: Antimalarial activity against Plasmodium berghei ANKA infected in C57BL/6J mouse assessed as increase of host survival days at 15 mg/kg, po administered after 24 hrs post infection (reference value: 6.5 days)

| SMILES | Activity [1] [%] | Survival [2] [days] | Activity [3] [%] | Activity [4] [%] | Survival [5] [days] |
| --- | --- | --- | --- | --- | --- |
| C[C@H]1[C@@H]([C@H](C[C@H]2O[C@@H]3O[C@@]4(C)CC[C@H]5[C@H](C)CC[C@@H]([C@H]2C)[C@@]35OO4)OC(=O)Nc2cc(F)cc(F)c2)O[C@@H]2O[C@@]3(C)CC[C@H]4[C@H](C)CC[C@@H]1[C@@]24OO3 | >99.9 | 21.8 | – | – | – |
| C[C@H]1[C@@H]([C@H](C[C@H]2O[C@@H]3O[C@@]4(C)CC[C@H]5[C@H](C)CC[C@@H]([C@H]2C)[C@@]35OO4)OC(=O)Nc2ccc(Br)cc2)O[C@@H]2O[C@@]3(C)CC[C@H]4[C@H](C)CC[C@@H]1[C@@]24OO3 | >99.9 | 12.5 | – | – | – |
| C[C@H]1[C@@H]([C@H](C[C@H]2O[C@@H]3O[C@@]4(C)CC[C@H]5[C@H](C)CC[C@@H]([C@H]2C)[C@@]35OO4)OC(=O)Nc2ccc(C#N)cc2)O[C@@H]2O[C@@]3(C)CC[C@H]4[C@H](C)CC[C@@H]1[C@@]24OO3 | >99.9 | 17.8 | – | – | – |
| C[C@H]1[C@@H]([C@H](C[C@H]2O[C@@H]3O[C@@]4(C)CC[C@H]5[C@H](C)CC[C@@H]([C@H]2C)[C@@]35OO4)OC(=O)Nc2ccc(F)c(F)c2)O[C@@H]2O[C@@]3(C)CC[C@H]4[C@H](C)CC[C@@H]1[C@@]24OO3 | >99.9 | 25.5 | 8 | – | – |
| C[C@H]1[C@@H]([C@H](C[C@H]2O[C@@H]3O[C@@]4(C)CC[C@H]5[C@H](C)CC[C@@H]([C@H]2C)[C@@]35OO4)OC(=O)Nc2ccc(F)cc2)O[C@@H]2O[C@@]3(C)CC[C@H]4[C@H](C)CC[C@@H]1[C@@]24OO3 | >99.9 | 18.8 | – | – | – |
| C[C@H]1[C@@H]([C@H](C[C@H]2O[C@@H]3O[C@@]4(C)CC[C@H]5[C@H](C)CC[C@@H]([C@H]2C)[C@@]35OO4)OC(=O)Nc2ccccc2)O[C@@H]2O[C@@]3(C)CC[C@H]4[C@H](C)CC[C@@H]1[C@@]24OO3 | >99.9 | 17 | – | – | – |
| Cc1cc(NC(=O)O[C@@H](C[C@H]2O[C@@H]3O[C@@]4(C)CC[C@H]5[C@H](C)CC[C@@H]([C@H]2C)[C@@]35OO4)[C@H]2O[C@@H]3O[C@@]4(C)CC[C@H]5[C@H](C)CC[C@@H]([C@H]2C)[C@@]35OO4)ccc1F | >99.9 | 13.5 | – | – | – |
| C[C@H]1[C@@H]([C@H](C[C@H]2O[C@@H]3O[C@@]4(C)CC[C@H]5[C@H](C)CC[C@@H]([C@H]2C)[C@@]35OO4)OC(=O)Nc2ccc(Cl)cc2)O[C@@H]2O[C@@]3(C)CC[C@H]4[C@H](C)CC[C@@H]1[C@@]24OO3 | >99.9 | 18.3 | – | – | – |
| C[C@H]1[C@@H]([C@H](C[C@H]2O[C@@H]3O[C@@]4(C)CC[C@H]5[C@H](C)CC[C@@H]([C@H]2C)[C@@]35OO4)OC(=O)Nc2ccc([N+](=O)[O-])cc2)O[C@@H]2O[C@@]3(C)CC[C@H]4[C@H](C)CC[C@@H]1[C@@]24OO3 | >99.9 | 22 | – | – | – |
| C[C@H]1[C@@H]([C@H](O)C[C@H]2O[C@@H]3O[C@@]4(C)CC[C@H]5[C@H](C)CC[C@@H]([C@H]2C)[C@@]35OO4)O[C@@H]2O[C@@]3(C)CC[C@H]4[C@H](C)CC[C@@H]1[C@@]24OO3 | >99.9 | 24.8 | – | – | – |
| C[C@H]1[C@@H]([C@H](C[C@H]2O[C@@H]3O[C@@]4(C)CC[C@H]5[C@H](C)CC[C@@H]([C@H]2C)[C@@]35OO4)OC(=O)Nc2ccc(C(F)(F)F)cc2)O[C@@H]2O[C@@]3(C)CC[C@H]4[C@H](C)CC[C@@H]1[C@@]24OO3 | >99.9 | 10.8 | – | – | – |
| C[C@H]1[C@@H]([C@H](C[C@H]2O[C@@H]3O[C@@]4(C)CC[C@H]5[C@H](C)CC[C@@H]([C@H]2C)[C@@]35OO4)OC(=O)Nc2cccc(Cl)c2)O[C@@H]2O[C@@]3(C)CC[C@H]4[C@H](C)CC[C@@H]1[C@@]24OO3 | >99.9 | 26.8 | 8 | – | – |
| OC(c1cc(C(F)(F)F)nc2c(C(F)(F)F)cccc12)C1CCCCN1 (configuration not stated) [MEFLOQUINE] | – | – | – | >99.9 | 20.3 |
| C[C@H]1[C@@H]([C@H](C[C@H]2O[C@@H]3O[C@@]4(C)CC[C@H]5[C@H](C)CC[C@@H]([C@H]2C)[C@@]35OO4)OC(=O)Nc2cccc(F)c2)O[C@@H]2O[C@@]3(C)CC[C@H]4[C@H](C)CC[C@@H]1[C@@]24OO3 | >99.9 | 20.3 | – | – | – |
| C[C@H]1[C@@H]([C@@H](O)C[C@H]2O[C@@H]3O[C@@]4(C)CC[C@H]5[C@H](C)CC[C@@H]([C@H]2C)[C@@]35OO4)O[C@@H]2O[C@@]3(C)CC[C@H]4[C@H](C)CC[C@@H]1[C@@]24OO3 | >99.9 | 25 | – | – | – |
| C[C@H]1[C@@H]([C@H](C[C@H]2O[C@@H]3O[C@@]4(C)CC[C@H]5[C@H](C)CC[C@@H]([C@H]2C)[C@@]35OO4)OC(=O)Nc2ccc(F)c(Cl)c2)O[C@@H]2O[C@@]3(C)CC[C@H]4[C@H](C)CC[C@@H]1[C@@]24OO3 | >99.9 | 24.8 | 8 | – | – |
| C[C@H]1[C@@H]([C@H](C[C@H]2O[C@@H]3O[C@@]4(C)CC[C@H]5[C@H](C)CC[C@@H]([C@H]2C)[C@@]35OO4)OC(=O)Nc2cccc(C(F)(F)F)c2)O[C@@H]2O[C@@]3(C)CC[C@H]4[C@H](C)CC[C@@H]1[C@@]24OO3 | >99.9 | 18 | – | – | – |
